Assay results as given in article PMC9862713 (Bioorganic & Medicinal Chemistry, 2023).
Values after ≈ are worked out from the molar mass of the structure shown. “Also recorded” adds a separate entry of the source.

Tests used:
HEK-293 = experiment: MTT cell viability / cytotoxicity assay; type: cell-based, Human; conditions: 24 and 48 h, concentrations up to 100 µM
Procedure, shortened: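 HEK-293 cells kept in DMEM with 2 mM L-glutamine, 10% heat-inactivated FBS and 1% pen/strep at 37 °C, 5% CO2. Seeded at 10,000 cells/well; compound or DMSO vehicle (0.5% final) added 24 h later, 24 or 48 h exposure. MTT 0.5 mg/ml final for 2 h at 37 °C, ethanol solubilisation, A570 (ref 650 nm). Eight serial dilutions in triplicate, sigmoidal dose–response fit; mean ± SD, three independent experiments.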

[1] = Aqueous kinetic solubility in PBS pH 7.4; type: physicochemical; conditions: for solubility kinetic at 24 h: phosphate buffered saline (PBS), pH 7.4, Kinetic solubility Sk
SARS-CoV-2 RdRp = SARS-CoV-2 RdRp (Severe acute respiratory syndrome coronavirus 2, UniProt P0DTD1); experiment: RdRp enzymatic assay; type: biochemical
[2] = PBS pH 7.4, 25 °C, 24 h, target 250 µM, 2.5 % DMSO

O=c1c(OCCO)c(-c2ccc(O)c(O)c2)oc2cc(O)cc(O)c12 [Compound 5]
Cytotoxicity on HEK-293 (HEK-293): no cytotoxicity effects; also recorded: did not appear to be cytotoxic

O=c1cc(Cc2ccc(O)c(O)c2)oc2cccc(O)c12 [Compound 7]
Improvement of kinetic solubility ([1]; compared to the hits (luteolin, quercetin)): 3 to 4 fold

O=c1c(OCCCO)c(-c2ccc(O)c(O)c2)oc2cc(O)cc(O)c12 [Compound 6]
Cytotoxicity on HEK-293 (HEK-293): did not appear to be cytotoxic; also recorded: no cytotoxicity
Kinetic solubility Sk [1, 2]: 231 µM

CC(c1ccc(O)c(O)c1)c1cc(=O)c2c(O)cccc2o1 (stereo not drawn) [Compound 8]
Cytotoxicity on HEK-293 (HEK-293): no cytotoxicity effects; also recorded: did not appear to be cytotoxic

O=c1cc(C(CCCC(F)(F)F)c2ccc(O)c(O)c2)oc2cccc(O)c12 (stereo not drawn) [Compound 10]
IC50 against SARS-CoV-2 RdRp (SARS-CoV-2 RdRp; enzymatic assay, 37 °C, 60 min, duplicate): no inhibition

O=C(NCCNC(=S)Nc1ccc(O)c(O)c1)c1cc(=O)c2c(O)cccc2o1 [Compound 17]
solubility kinetic at 24 h [1, 2]: 1 µM (≈ 0.415 µg/mL)

CCCCOc1c(-c2ccc(O)c(O)c2)oc2cc(O)cc(O)c2c1=O [Compound 4]
Cytotoxicity on HEK-293 (HEK-293): no cytotoxicity effects; also recorded: did not appear to be cytotoxic

O=C(Oc1ccc(O)c(O)c1)c1cc(=O)c2c(O)cccc2o1 [Compound 14]
Increase of activity (IC50 ratio) (SARS-CoV-2 RdRp; compared to 12 and 13): about 4 fold
solubility kinetic at 24 h [1, 2]: 1 µM (≈ 0.314 µg/mL)

O=c1cc(/C=C/c2ccc(O)c(O)c2)oc2cccc(O)c12 [Compound 12]
solubility kinetic at 24 h [1, 2]: 1 µM (≈ 0.296 µg/mL)

O=C(OCCc1ccc(O)c(O)c1)c1cc(=O)c2c(O)cccc2o1 [Compound 15]
Drop of potency (IC50 ratio) (SARS-CoV-2 RdRp; compared to the rigid ester 14): 22 fold
